For 19 compounds, inhibition, IC50 and Ratio IC50 results are on record in ChEMBL document CHEMBL1157676, “Carboxymethylated-kappa-casein: a convenient tool for the identification of polyphenolic inhibitors of amyloid fibril formation” (Bioorg Med Chem, 2010).

Activity calls are given as the source filed them. The calls are words filed in the database; no cut-off is given here.

Assay [1] is described as follows: Inhibition of reduced carboxymethylated kappa-casein fibril formation at 50 ug/mL measured every 5 mins after 1000 mins by thioflavin T staining-based binding assay. Summed up: (§1)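 RCM-κ-CN (0.5 mg/mL final) in 50 mM sodium phosphate pH 7.2 with 10 µM ThT and test compound (final DMSO ≤1%), incubated at 37 °C unshaken in sealed plates. Fluorescence (ex 440/em 490 nm) was read every 5 min for 1000 min. %FFi = 100×(ΔFc−ΔFs)/ΔFc versus a 1% DMSO control. Duplicates.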

The nature of assay [2]: Inhibition of reduced carboxymethylated kappa-casein fibril formation measured every 5 mins after 1000 mins by thioflavin T staining-based binding assay. In a few lines: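 RCM-κ-CN fibrillation (0.5 mg/mL) at 37 °C, pH 7.2 phosphate (50 mM), 10 µM ThT, no shaking. ThT fluorescence 440/490 nm was read every 5 min over 1000 min. Duplicate samples. The positive control IC50 is the mean of four batches.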

Assay [3] is described as follows: Inhibition of reduced carboxymethylated kappa-casein fibril formation assessed as formation of shorter and stunted fibrils by transmission electron microscopy.
Assay [4] can be described thus: Inhibition of reduced carboxymethylated kappa-casein fibril formation at 5 ug/mL measured every 5 mins after 1000 mins by thioflavin T staining-based binding assay. In a few lines:
as §1

A short description of assay [5]: Inhibition of reduced carboxymethylated kappa-casein fibril formation at 12.5 ug/mL measured every 5 mins after 1000 mins by thioflavin T staining-based binding assay. In a few lines:
as §1

The nature of assay [6]: Inhibition of reduced carboxymethylated kappa-casein fibril formation at 100 ug/mL measured every 5 mins after 1000 mins by thioflavin T staining-based binding assay. In a few lines:
as §1

A short description of assay [7]: Inhibition of beta amyloid (1 to 42) fibril formation at 50 ug/mL by thioflavin T staining-based binding assay.
Assay [8] can be described thus: Inhibition of beta amyloid (1 to 40) fibril formation by thioflavin T staining-based binding assay.
Assay [9] is described as follows: Inhibition of beta amyloid (1 to 42) fibril formation by thioflavin T staining-based binding assay.
Assay [10] in a line: Inhibition of beta amyloid (1 to 40) fibril formation.
Assay [11] in a line: Selectivity ratio of IC50 for reduced carboxymethylated kappa-casein fibril formation to IC50 for beta amyloid (1 to 40) fibril formation.
A short description of assay [12]: Selectivity ratio of IC50 for reduced carboxymethylated kappa-casein fibril formation to IC50 for beta amyloid (1 to 42) fibril formation.
Assay [13] can be described thus: Inhibition of reduced carboxymethylated kappa-casein fibril formation at 17 ug/mL measured every 5 mins after 1000 mins by thioflavin T staining-based binding assay. Summed up:
as §1

Assay [14] can be described thus: Inhibition of beta amyloid (1 to 42) fibril formation.
Assay [15] in a line: Inhibition of beta amyloid (1 to 40) fibril formation after 24 hrs by fluorimetry.

The inhibition is the share of the control response that was lost under treatment. As usually defined, the IC50 is the concentration needed to halve the response being measured.

With `CC(=O)Oc1cc(OC(C)=O)c2c(=O)c(OC(C)=O)c(-c3ccc(OC(C)=O)c(OC(C)=O)c3)oc2c1`, the inhibition in [1] is 90%. In assay [2], this compound gave a half-inhibitory concentration (IC50) of 6.8 µM. Further, the inhibition entry in assay [3] was “Active”.

For `CO/C(=C\c1ccc(OC)c(OC)c1)C(=O)c1c(O)cc(OC)cc1OC`, the inhibition in assay [1] was 35%.

As for `COc1ccc(-c2coc3cc(O)cc(O)c3c2=O)cc1`, in [4], the inhibition worked out at 0%.

Consider `COc1ccc2c(=O)c(O)c(-c3cc(OC)c(OC)cc3CO)oc2c1`, for which, in assay [5], the inhibition is 0%.

In [4], `O=c1c(O)c(-c2ccc(O)cc2)oc2cc(O)ccc12` gave an inhibition of 0%.

For the compound `Oc1ccc([C@H]2Oc3cc(O)cc(O)c3C[C@H]2O)cc1`, the inhibition in assay [6] amounted to 17%.

Take `O=C1c2c(O)cc(O)cc2O[C@H](c2ccc(O)c(O)c2)[C@H]1O` [(+)-TAXIFOLIN]: the inhibition was 84% in assay [1] and 57% in assay [7]. The compound also had an IC50 in assay [2] of 40.1 µM.

On to `Oc1cc(O)c2c(c1)O[C@H](c1ccc(O)c(O)c1)[C@H](O)C2` [(-)-EPICATECHIN], for which the inhibition in assay [1] turned out to be 7%. Moreover, the IC50 in assay [8] was 2.8 µM; in assay [9], 5.6 µM.

On to `COc1ccc(-c2coc3cc(O)ccc3c2=O)cc1O` [CALYCOSIN], for which the inhibition in [4] turned out to be 1%. Moreover, the concentration for half-maximal inhibition (IC50) entry in [10] is given as “Not Active”.

As to `Oc1cc(O)c2c(c1)O[C@H](c1ccc(O)c(O)c1)[C@@H](O)C2` [CIANIDANOL], the inhibition in assay [1] is 0%. The values for the half-inhibitory concentration (IC50) in assay [8] and in [9] were 2.9 µM and 5.3 µM, respectively.

`O=c1c(-c2ccc(O)cc2)coc2cc(O)ccc12` [DAIDZEIN] came in with an inhibition in assay [1] of 25%. Besides, the half-maximal inhibitory concentration (IC50) result in [10] is reported as “Active”.

For `O=C(O[C@@H]1Cc2c(O)cc(O)cc2O[C@@H]1c1cc(O)c(O)c(O)c1)c1cc(O)c(O)c(O)c1` [EPIGALOCATECHIN GALLATE], the inhibition in assay [1] and in assay [7] was 100% throughout. Also, the half-maximal inhibitory concentration (IC50) amounted to 3.7 µM in assay [2] and 0.18 µM in [10] (read-out: IC50). For the same compound, the Ratio IC50 in assay [11] worked out at 20; in assay [12], 10.

With `O=c1c(O)c(-c2ccccc2)oc2cc(O)cc(O)c12` [GALANGIN], the inhibition in assay [1] amounted to 68%. The concentration for half-maximal inhibition (IC50) in [2] was 61 µM; in assay [10] it was “Not Active”. For the same compound, in assay [3], the inhibition entry was “Active”.

Turning to `O=c1c(-c2ccc(O)cc2)coc2cc(O)cc(O)c12` [GENISTEIN], the inhibition in assay [1] was found to be 95%; in assay [7], 43%. Further, the values for the concentration for half-maximal inhibition (IC50) in assay [2] and in assay [10] were 190 µM and “Active”, respectively.

In [1], `O=c1c(O)c(-c2ccc(O)cc2)oc2cc(O)cc(O)c12` [KAEMPFEROL] came in with an inhibition of 86%. In addition, the IC50 in [2] turned out to be 33 µM; in assay [8] it was 1.7 µM; in [9], 3.2 µM. Also, the Ratio IC50 in assay [11] came out at 20; in assay [12], 10. The inhibition entry in [3] was “Active”.

Consider `O=c1c(O)c(-c2ccc(O)cc2O)oc2cc(O)cc(O)c12` [MORIN], for which the inhibition in assay [1] came to 99%; in assay [7], 94%. For the same compound, the 50% inhibitory concentration (IC50) in assay [2] was 49.5 µM; in assay [8], 0.24 µM; in [9] it was 0.67 µM. Besides, the results for the Ratio IC50 in assay [11] and in [12] were 206 and 74, respectively.

Turning to `O=c1c(O)c(-c2cc(O)c(O)c(O)c2)oc2cc(O)cc(O)c12` [MYRICETIN], the inhibition in assay [13] stood at 92%. Further, the IC50 in assay [8] came out at 0.29 µM; in [9], 0.4 µM; in assay [10] (read-out: IC50), 0.2 µM; in assay [14], 0.34 µM; in [15], 0.9 µM. For the same compound, in assay [3], the inhibition result was “Active”.

With `O=c1c(O)c(-c2ccc(O)c(O)c2)oc2cc(O)cc(O)c12` [QUERCETIN], the inhibition in [1] came out at 84%; in assay [7], 95%. The results for the IC50 in assay [2], in assay [8] and in assay [9] were 13.6 µM, 0.24 µM and 0.72 µM, respectively. Besides, the Ratio IC50 in [11] was 20; in [12], 10. Also, in [3], the inhibition entry is “Active”.

With `O=c1c(O)c(-c2cc(O)c(O)c(O)c2)oc2cc(O)ccc12` [ROBINETIN], in assay [4], the inhibition amounted to 89%. In assay [2], this compound had an IC50 of 13.9 µM. Further, the inhibition result in assay [3] is “Active”.
